Reference: ChEMBL document CHEMBL1124084, “Studies on scavengers of active oxygen species. 1. Synthesis and biological activity of 2-O-alkylascorbic acids” (J Med Chem, 1988)
Blank lines part the entries; values can stand above or below the compound they belong to.

Columns and labels:
[1] = Reducing activity determined by the use of stable radical alpha,alpha-di-phenyl-beta-picrylhydrazyl (DPPH); design: concentration or dose not given beside the values
Rattus norvegicus [2] = organism: Rattus norvegicus; assay: Inhibition of lipid peroxidation was determined with rat brain tissue homogenates; type: functional
In short: (§1)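 Brains excised from male SD rats (12 weeks), exsanguinated under pentobarbital anesthesia; 5% homogenate in phosphate buffer pH 7.4 incubated with test drug 1 h at 37 °C; lipid peroxide quantified by thiobarbituric acid method.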

Rattus norvegicus [3] = organism: Rattus norvegicus; assay: Antilipid peroxidation was determined; type: functional
In short: (§2)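 Rat brain lipid peroxidation: brains from male SD rats (12 weeks old), exsanguinated under pentobarbital anaesthesia, homogenized to 5% in phosphate buffer pH 7.4. Homogenate incubated with test drug at 37 °C for 1 h. Lipid peroxide quantified by the thiobarbituric acid method.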

Rattus norvegicus [4] = organism: Rattus norvegicus; assay: Antilipid peroxidation was measured at 10e-5 M concentration; type: functional
In short: as §2

Rattus norvegicus [5] = assay: Effect of AOS scavenger on ventricular fibrillation (VF), arrhythmias induced by ischemia-reperfusion in anesthetized rat, frequency, times at 20 mg/kg; type: functional, Cardiac ventricle
In short: (§3)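 Male SD rats (9–13 weeks, 250–370 g) under pentobarbital anesthesia with artificial respiration underwent thoracotomy and LAD coronary occlusion followed by reperfusion. Dosing was oral, 20 mg/kg at 24 h and again 20 mg/kg at 5 min before occlusion. VF and VT incidence, frequency and duration, and mean PVCs/min were recorded at 10 min postreperfusion.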

Rattus norvegicus [6] = assay: Effect of AOS scavenger on premeture ventricular complexes PVCs, arrhythmias induced by ischemia-reperfusion in anesthetized rat, duration at 20 mg/kg; PVSc/min; type: functional, Cardiac ventricle
In short: as §3

Rattus norvegicus [7] = assay: Effect of AOS scavenger on ventricular tachycardia (VT),arrhythmias induced by ischemia-reperfusion in anesthetized rat, duration at 20 mg/kg; type: functional, Cardiac ventricle
In short: as §3

Rattus norvegicus [8] = assay: Effect of AOS scavenger on ventricular fibrillation (VF),arrhythmias induced by ischemia-reperfusion in anesthetized rat, duration at 20 mg/kg; type: functional, Cardiac ventricle
In short: as §3

Rattus norvegicus [9] = assay: Effect of AOS scavenger on ventricular tachycardia (VT),arrhythmias induced by ischemia-reperfusion in anesthetized rat, incidence at 20 mg/kg; 8/8; type: functional, Cardiac ventricle
In short: as §3

Rattus norvegicus [10] = assay: Effect of AOS scavenger on ventricular fibrillation (VF),arrhythmias induced by ischemia-reperfusion in anesthetized rat, incidence at 20 mg/kg; 4/8; type: functional, Cardiac ventricle
In short: as §3

Rattus norvegicus [11] = assay: Effect of AOS scavenger on ventricular tachycardia (VT), arrhythmias induced by ischemia-reperfusion in anesthetized rat, frequency, times at 20 mg/kg; type: functional, Cardiac ventricle
In short: as §3

Rattus norvegicus [12] = assay: Effect of AOS scavenger on ventricular tachycardia (VT),arrhythmias induced by ischemia-reperfusion in anesthetized rat duration at 1 mg/kg; type: functional, Cardiac ventricle
Rattus norvegicus [13] = assay: Effect of AOS scavenger on ventricular tachycardia (VT),arrhythmias induced by ischemia-reperfusion in anesthetized rat, duration at 3 mg/kg; type: functional, Cardiac ventricle
Rattus norvegicus [14] = assay: Effect of AOS scavenger on ventricular tachycardia (VT),arrhythmias induced by ischemia-reperfusion in anesthetized rat, incidence at 10 mg/kg; 13/13; type: functional, Cardiac ventricle
Rattus norvegicus [15] = assay: Effect of AOS scavenger on ventricular fibrillation (VF),arrhythmias induced by ischemia-reperfusion in anesthetized rat, duration at 10 mg/kg; type: functional, Cardiac ventricle
Rattus norvegicus [16] = assay: Effect of AOS scavenger on ventricular tachycardia (VT),arrhythmias induced by ischemia-reperfusion in anesthetized rat, frequency, times at 1 mg/kg; type: functional, Cardiac ventricle
Rattus norvegicus [17] = assay: Effect of AOS scavenger on ventricular tachycardia (VT), arrhythmias induced by ischemia-reperfusion in anesthetized rat, frequency, timesat 10 mg/kg; type: functional, Cardiac ventricle
Rattus norvegicus [18] = assay: Effect of AOS scavenger on ventricular fibrillation (VF), arrhythmias induced by ischemia-reperfusion in anesthetized rat, frequency, times at 1 mg/kg; type: functional, Cardiac ventricle
Rattus norvegicus [19] = assay: Effect of AOS scavenger on ventricular tachycardia (VT),arrhythmias induced by ischemia-reperfusion in anesthetized rat, duration at 10 mg/kg; type: functional, Cardiac ventricle; conditions: 10 mg/kg
Rattus norvegicus [20] = assay: Effect of AOS scavenger on premeture ventricular complexes PVCs, arrhythmias induced by ischemia-reperfusion in anesthetized rat, duration at 1 mg/kg; type: functional, Cardiac ventricle
Rattus norvegicus [21] = assay: Effect of AOS scavenger on ventricular fibrillation (VF),arrhythmias induced by ischemia-reperfusion in anesthetized rat, incidence at 10 mg/kg; 4/13; type: functional, Cardiac ventricle
Rattus norvegicus [22] = assay: Effect of AOS scavenger on ventricular fibrillation (VF),arrhythmias induced by ischemia-reperfusion in anesthetized rat, incidence at 3 mg/kg; 3/10; type: functional, Cardiac ventricle
Rattus norvegicus [23] = assay: Effect of AOS scavenger on ventricular tachycardia (VT),arrhythmias induced by ischemia-reperfusion in anesthetized rat, frequency, times at 3 mg/kg; type: functional, Cardiac ventricle
Rattus norvegicus [24] = assay: Effect of AOS scavenger on ventricular fibrillation (VF), arrhythmias induced by ischemia-reperfusion in anesthetized rat, frequency, times at 10 mg/kg; type: functional, Cardiac ventricle; conditions: 10 mg/kg
Rattus norvegicus [25] = assay: Effect of AOS scavenger on premeture ventricular complexes PVCs, arrhythmias induced by ischemia-reperfusion in anesthetized rat, duration at 10 mg/kg; type: functional, Cardiac ventricle; conditions: 10 mg/kg
Rattus norvegicus [26] = assay: Effect of AOS scavenger on ventricular tachycardia (VT),arrhythmias induced by ischemia-reperfusion in anesthetized rat, incidence at 3 mg/kg; 10/10; type: functional, Cardiac ventricle
Rattus norvegicus [27] = assay: Effect of AOS scavenger on ventricular fibrillation (VF), arrhythmias induced by ischemia-reperfusion in anesthetized rat, frequency, timesat 3 mg/kg; type: functional, Cardiac ventricle
Rattus norvegicus [28] = assay: Effect of AOS scavenger on ventricular fibrillation (VF),arrhythmias induced by ischemia-reperfusion in anesthetized rat, incidence at 1 mg/kg; 5/14; type: functional, Cardiac ventricle
Rattus norvegicus [29] = assay: Effect of AOS scavenger on ventricular fibrillation (VF),arrhythmias induced by ischemia-reperfusion in anesthetized rat, duration at 1 mg/kg; type: functional, Cardiac ventricle
Rattus norvegicus [30] = assay: Effect of AOS scavenger on ventricular fibrillation (VF),arrhythmias induced by ischemia-reperfusion in anesthetized rat, duration at 3 mg/kg; type: functional, Cardiac ventricle
Rattus norvegicus [31] = assay: Effect of AOS scavenger on premeture ventricular complexes PVCs, arrhythmias induced by ischemia-reperfusion in anesthetized rat, duration at 3 mg/kg; type: functional, Cardiac ventricle
Rattus norvegicus [32] = assay: Effect of AOS scavenger on ventricular tachycardia (VT),arrhythmias induced by ischemia-reperfusion in anesthetized rat incidence at 10 mg/kg; 4/5; type: functional, Cardiac ventricle
Rattus norvegicus [33] = assay: Effect of AOS scavenger on ventricular fibrillation (VF), arrhythmias induced by ischemia-reperfusion in anesthetized rat, duration at 10 mg/kg; type: functional, Cardiac ventricle
Rattus norvegicus [34] = assay: Effect of AOS scavenger on ventricular fibrillation (VF),arrhythmias induced by ischemia-reperfusion in anesthetized rat, incidence at 10 mg/kg; 5/5; type: functional, Cardiac ventricle
Rattus norvegicus [35] = assay: Effect of AOS scavenger on ventricular tachycardia (VT), arrhythmias induced by ischemia-reperfusion in anesthetized rat, frequency, times at 10 mg/kg; type: functional, Cardiac ventricle
Rattus norvegicus [36] = organism: Rattus norvegicus; assay: Inhibition of lipid peroxidation was determined with rat brain tissue homogenates.; type: functional
In short: as §1

Rattus norvegicus [37] = organism: Rattus norvegicus; assay: Reducing activity determined by the use of stable radical alpha,alpha-di-phenyl-beta-picrylhydrazyl (DPPH); type: functional, organism-based
In short: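 Compound mixed with equimolar α,α-diphenyl-β-picrylhydrazyl; absorbance at 517 nm read after 20 min; reducing activity taken as absorbance difference from control.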

Rattus norvegicus [38] = assay: Effect of AOS scavenger on arrhythmias induced by ischemia-reperfusion in anesthetized rat measured as ventricular tachycardia (VT), duration at 3 mg/kg; type: functional, Cardiac ventricle
Rattus norvegicus [39] = assay: Effect of AOS scavenger on ventricular fibrillation (VF), arrhythmias induced by ischemia-reperfusion in anesthetized rat, incidence at 3 mg/kg; 6/6; type: functional, Cardiac ventricle
Rattus norvegicus [40] = assay: Effect of AOS scavenger on arrhythmias induced by ischemia-reperfusion in anesthetized rat measured as ventricular tachycardia (VT), incidence at 3 mg/kg; 6/6; type: functional, Cardiac ventricle
Rattus norvegicus [41] = assay: Effect of AOS scavenger on arrhythmias induced by ischemia-reperfusion in anesthetized rat measured as ventricular tachycardia (VT), frequency, times at 3 mg/kg; type: functional, Cardiac ventricle
Rattus norvegicus [42] = assay: Effect of AOS scavenger on ventricular fibrillation (VF), arrhythmias induced by ischemia-reperfusion in anesthetized rat, incidence at 3 mg/kg; type: functional, Cardiac ventricle

IC50 (Rattus norvegicus [2]): 6.8 µM
Structure (SMILES): CCCCCCCCCCCCCCCCCCOC1=C(O)OC(CCO)C1=O (configuration not stated)
Reducing activity [1]: 93.9%
Antilipid peroxidation (Rattus norvegicus [3]): 52%

Structure (SMILES): CCCCCCOc1ccc(COC2=C(O)OC(C(O)CO)C2=O)cc1 (configuration not stated)
Antilipid peroxidation (Rattus norvegicus [3]): 38.8%

IC50 (Rattus norvegicus [2]): 6.8 µM
Structure (SMILES): CCCCCCCCCCCCCCCCOC1=C(O)OC(C(O)CO)C1=O (configuration not stated)
Antilipid peroxidation (Rattus norvegicus [3]): 56.1%

IC50 (Rattus norvegicus [2]): 4.2 µM
Structure (SMILES): CCCCCCCCCCCCCCCCCCOC1=C(O)OC(C(O)COC(C)=O)C1=O (configuration not stated)
Antilipid peroxidation (Rattus norvegicus [4]): 76.3%

Structure (SMILES): Oc1ncnc2[nH]ncc12 [ALLOPURINOL]
Frequency (Rattus norvegicus [5]): 0.9
Activity (Rattus norvegicus [6]): 2.7 min
Duration (Rattus norvegicus [7]): 5.9 s
Duration (Rattus norvegicus [8]): 1.3 s
Incidence (Rattus norvegicus [9]): 8 N
Incidence (Rattus norvegicus [10]): 4 N
Frequency (Rattus norvegicus [11]): 3.1

Structure (SMILES): CCCCCCCCCCCCCCCCCCOC1=C(O)[C@@H](C(O)CO)OC1=O (stereo in doubt; 5k) [listing 1 of 2 here]
Reducing activity [1]: 95.4%
Antilipid peroxidation (Rattus norvegicus [3]): 65.9%

IC50 (Rattus norvegicus [2]): 4.3 µM
Structure (SMILES): CCCCCCCCCCCCCCCCCCOC1=C(O)[C@@H](C(O)CO)OC1=O (stereo in doubt; 5k) [listing 2 of 2 here]
Duration (Rattus norvegicus [12]): 11.4 s
Duration (Rattus norvegicus [13]): <6.9 s
Incidence (Rattus norvegicus [14]): 13 N
Duration (Rattus norvegicus [15]): 0.5 s
Frequency (Rattus norvegicus [16]): 4.3
Frequency (Rattus norvegicus [17]): 5.2
Frequency (Rattus norvegicus [18]): <1.1
Duration (Rattus norvegicus [19]): 12 s
Activity (Rattus norvegicus [20]): 3.4 min
Incidence (Rattus norvegicus [21]): 4 N
Incidence (Rattus norvegicus [22]): 3 N
Frequency (Rattus norvegicus [23]): 4
Frequency (Rattus norvegicus [24]): <0.5
Activity (Rattus norvegicus [25]): 12 min
Incidence (Rattus norvegicus [26]): 10 N
Frequency (Rattus norvegicus [27]): <0.7
Incidence (Rattus norvegicus [28]): 5
Duration (Rattus norvegicus [29]): <4.1 s
Duration (Rattus norvegicus [30]): <1.5 s
Activity (Rattus norvegicus [31]): <4.5 min

IC50 (Rattus norvegicus [36]): 9.8 µM
Structure (SMILES): CCCCCCCCCCCCCCCCCCOC1=C(O)[C@@H](C(O)CO)OC1=O (stereo in doubt; 8)
Incidence (Rattus norvegicus [32]): 4 N
Duration (Rattus norvegicus [33]): 122.4 s
Incidence (Rattus norvegicus [34]): 5 N
Duration (Rattus norvegicus [19]): 11.8 s
Frequency (Rattus norvegicus [35]): 3.8
Frequency (Rattus norvegicus [24]): 1.6
PVCs (Rattus norvegicus [25]): < 4 PVCs/min

IC50 (Rattus norvegicus [2]): 4.7 µM
Structure (SMILES): CCCCCCCCCCCCCCCCCCCCOC1=C(O)OC(C(O)CO)C1=O (configuration not stated)
Reducing activity [1]: 95.3%
Antilipid peroxidation (Rattus norvegicus [3]): 75.8%

IC50 (Rattus norvegicus [2]): 7.4 µM
Structure (SMILES): CCCCCCCCCCCCCOC1=C(O)OC(C(O)CO)C1=O (configuration not stated)
Antilipid peroxidation (Rattus norvegicus [3]): 57.4%

IC50 (Rattus norvegicus [2]): 2.4 µM
Structure (SMILES): CCCCCCCCCCCCCCCCCCOC1=C(O)OC(C2COC(C)(C)O2)C1=O (configuration not stated)
Antilipid peroxidation (Rattus norvegicus [4]): 58.5%

Structure (SMILES): O=C1O[C@H]([C@@H](O)CO)C(O)=C1O [ASCORBIC ACID]
Reducing activity (Rattus norvegicus [37]): 93.4%
Duration (Rattus norvegicus [38]): 8.2 s
Incidence (Rattus norvegicus [39]): 6 N
Incidence (Rattus norvegicus [40]): 6 N
Frequency (Rattus norvegicus [41]): 3.7
Antilipid peroxidation (Rattus norvegicus [3]): -71%
Activity (Rattus norvegicus [31]): 7.4 min
Duration (Rattus norvegicus [42]): 41.4 s
Frequency (Rattus norvegicus [42]): 4
